From ChEMBL document CHEMBL4266027, “Cyanobufalins: Cardioactive Toxins from Cyanobacterial Blooms” (J Nat Prod, 2018)

Key:
SK-OV-3 = test: Cytotoxicity against human SKOV3 cells assessed as decrease in cell viability after 72 hrs by MTS assay; format: functional, cell-based; settings: SK-OV-3, 72 h
Outline: (§1)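 Cell proliferation assay using the MTS reagent. Compounds were tested as a dilution series, and EC50 values were derived from the concentration–response data.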

HCT-116 = test: Cytotoxicity against human HCT116 cells assessed as decrease in cell viability after 72 hrs by MTS assay; format: functional, cell-based; settings: HCT-116, 72 h; outline: as §1
HepG2 = test: Cytotoxicity against human HepG2 cells assessed as decrease in cell viability after 72 hrs by MTS assay; format: functional, cell-based; settings: HepG2, 72 h; outline: as §1
MES-SA = test: Cytotoxicity against human MESSA cells assessed as decrease in cell viability after 72 hrs by MTS assay; format: functional, cell-based; outline: as §1
MES-SA/Dx5 = test: Cytotoxicity against human MES-SA/Dx5 cells assessed as decrease in cell viability after 72 hrs by MTS assay; format: functional, cell-based; settings: MES-SA/Dx5, 72 h; outline: as §1
786-0 = test: Cytotoxicity against human 786-O cells assessed as decrease in cell viability after 72 hrs by MTS assay; format: functional, cell-based; settings: 786-0, 72 h; outline: as §1
MCF7 = test: Cytotoxicity against human MCF7 cells assessed as decrease in cell viability after 72 hrs by MTS assay; format: functional, cell-based; settings: MCF7, 72 h; outline: as §1
BXPC-3 = test: Cytotoxicity against human BxPC3 cells assessed as decrease in cell viability after 72 hrs by MTS assay; format: functional, cell-based; settings: BXPC-3, 72 h; outline: as §1
U-87 MG = test: Cytotoxicity against human U87MG cells assessed as decrease in cell viability after 72 hrs by MTS assay; format: functional, cell-based, U-87MG ATCC; outline: as §1
NCI-H1975 = test: Cytotoxicity against human NCI-H1975 cells assessed as decrease in cell viability after 72 hrs by MTS assay; format: functional, cell-based; settings: NCI-H1975, 72 h; outline: as §1
HUVEC = test: Cytotoxicity against human HUVEC cells assessed as decrease in cell viability after 72 hrs by MTS assay; format: cell-based; outline: as §1
CCRF S-180 = test: Cytotoxicity against mouse S180 cells assessed as decrease in cell viability after 72 hrs by MTS assay; format: functional, cell-based; settings: CCRF S-180, 72 h; outline: as §1
Cardiac muscle cell [1] = test: Toxicity in human inducible pluripotent stem cell derived cardiomyocytes assessed as change in beating amplitude at 0.32 nM after 8 mins; format: cell-based; settings: 0.00032 µM
Outline: (§2)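 Human iPSC-derived cardiomyocytes (Cor.4U) were grown to stable beating cultures and monitored by impedance in real time with 20 s recordings. Compounds were given as a dilution series from 0.32 nM to 5 μM, dosed twice 24 h apart, with monitoring over 48 h. Beating amplitude was taken from each negative peak to the following positive peak and reported as % change.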

Cardiac muscle cell [2] = test: Toxicity in human inducible pluripotent stem cell derived cardiomyocytes assessed as change in beating amplitude at 0.32 nM after 33 mins; format: cell-based; settings: 0.55 h, 0.00032 µM; outline: as §2
Cardiac muscle cell [3] = test: Toxicity in human inducible pluripotent stem cell derived cardiomyocytes assessed as change in beating amplitude at 0.32 nM after 66 mins; format: cell-based; settings: 1.1 h, 0.00032 µM; outline: as §2
Cardiac muscle cell [4] = test: Toxicity in human inducible pluripotent stem cell derived cardiomyocytes assessed as change in beating amplitude at 0.32 nM after 4 hrs; format: cell-based; settings: 0.00032 µM; outline: as §2
Cardiac muscle cell [5] = test: Toxicity in human inducible pluripotent stem cell derived cardiomyocytes assessed as change in beating amplitude at 0.32 nM after 12 hrs; format: cell-based; settings: 0.00032 µM; outline: as §2
Cardiac muscle cell [6] = test: Toxicity in human inducible pluripotent stem cell derived cardiomyocytes assessed as change in beating amplitude at 0.32 nM after 24 hrs; format: cell-based; settings: 0.00032 µM; outline: as §2
Cardiac muscle cell [7] = test: Toxicity in human inducible pluripotent stem cell derived cardiomyocytes assessed as change in beating amplitude at 0.32 nM after 36 hrs; format: cell-based; settings: 0.00032 µM; outline: as §2
Cardiac muscle cell [8] = test: Toxicity in human inducible pluripotent stem cell derived cardiomyocytes assessed as change in beating amplitude at 0.32 nM after 48 hrs; format: cell-based; settings: 0.00032 µM; outline: as §2
Cardiac muscle cell [9] = test: Toxicity in human inducible pluripotent stem cell derived cardiomyocytes assessed as change in beating amplitude at 1.6 nM after 33 mins; format: cell-based; settings: 0.55 h, 0.0016 µM; outline: as §2
Cardiac muscle cell [10] = test: Toxicity in human inducible pluripotent stem cell derived cardiomyocytes assessed as change in beating amplitude at 1.6 nM after 66 mins; format: cell-based; settings: 1.1 h, 0.0016 µM; outline: as §2
Cardiac muscle cell [11] = test: Toxicity in human inducible pluripotent stem cell derived cardiomyocytes assessed as change in beating amplitude at 1.6 nM after 4 hrs; format: cell-based; settings: 0.0016 µM; outline: as §2
Cardiac muscle cell [12] = test: Toxicity in human inducible pluripotent stem cell derived cardiomyocytes assessed as change in beating amplitude at 1.6 nM after 12 hrs; format: cell-based; settings: 0.0016 µM; outline: as §2
Cardiac muscle cell [13] = test: Toxicity in human inducible pluripotent stem cell derived cardiomyocytes assessed as change in beating amplitude at 1.6 nM after 24 hrs; format: cell-based; settings: 0.0016 µM; outline: as §2
Cardiac muscle cell [14] = test: Toxicity in human inducible pluripotent stem cell derived cardiomyocytes assessed as change in beating amplitude at 1.6 nM after 36 hrs; format: cell-based; settings: 0.0016 µM; outline: as §2
Cardiac muscle cell [15] = test: Toxicity in human inducible pluripotent stem cell derived cardiomyocytes assessed as change in beating amplitude at 1.6 nM after 48 hrs; format: cell-based; settings: 0.0016 µM; outline: as §2
Cardiac muscle cell [16] = test: Toxicity in human inducible pluripotent stem cell derived cardiomyocytes assessed as change in beating amplitude at 8 nM after 33 mins; format: cell-based; settings: 0.55 h, 0.008 µM; outline: as §2
Cardiac muscle cell [17] = test: Toxicity in human inducible pluripotent stem cell derived cardiomyocytes assessed as change in beating amplitude at 8 nM after 66 mins; format: cell-based; settings: 1.1 h, 0.008 µM
Outline: (§3)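 Cor.4U hiPSC-derived cardiomyocytes grown to stable beating cultures, then monitored by impedance in RTCA Cardio plates with 20 s recordings. Compounds tested as a dilution series from 0.32 nM to 5 μM, dosed twice 24 h apart, followed over 48 h. Beating amplitude is taken from each negative peak to the next positive peak and reported as percent change.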

Cardiac muscle cell [18] = test: Toxicity in human inducible pluripotent stem cell derived cardiomyocytes assessed as change in beating amplitude at 8 nM after 4 hrs; format: cell-based; settings: 0.008 µM; outline: as §3
Cardiac muscle cell [19] = test: Toxicity in human inducible pluripotent stem cell derived cardiomyocytes assessed as change in beating amplitude at 8 nM after 12 hrs; format: cell-based; settings: 0.008 µM; outline: as §2
Cardiac muscle cell [20] = test: Toxicity in human inducible pluripotent stem cell derived cardiomyocytes assessed as change in beating amplitude at 8 nM after 24 hrs; format: cell-based; settings: 0.008 µM; outline: as §2
Cardiac muscle cell [21] = test: Toxicity in human inducible pluripotent stem cell derived cardiomyocytes assessed as change in beating amplitude at 8 nM after 36 hrs; format: cell-based; settings: 0.008 µM; outline: as §3
Cardiac muscle cell [22] = test: Toxicity in human inducible pluripotent stem cell derived cardiomyocytes assessed as change in beating amplitude at 8 nM after 48 hrs; format: cell-based; settings: 0.008 µM; outline: as §3
Cardiac muscle cell [23] = test: Toxicity in human inducible pluripotent stem cell derived cardiomyocytes assessed as change in beating amplitude at 40 nM after 33 mins; format: cell-based; settings: 0.55 h, 0.04 µM; outline: as §2
Cardiac muscle cell [24] = test: Toxicity in human inducible pluripotent stem cell derived cardiomyocytes assessed as change in beating amplitude at 40 nM after 66 mins; format: cell-based; settings: 1.1 h, 0.04 µM; outline: as §2
Cardiac muscle cell [25] = test: Toxicity in human inducible pluripotent stem cell derived cardiomyocytes assessed as change in beating amplitude at 40 nM after 48 hrs; format: cell-based; settings: 0.04 µM; outline: as §2
Cardiac muscle cell [26] = test: Toxicity in human inducible pluripotent stem cell derived cardiomyocytes assessed as change in beating amplitude at 1.6 nM after 8 mins; format: cell-based; settings: 0.0016 µM; outline: as §2
Cardiac muscle cell [27] = test: Toxicity in human inducible pluripotent stem cell derived cardiomyocytes assessed as change in beating amplitude at 8 nM after 8 mins; format: cell-based; settings: 0.008 µM; outline: as §3
Cardiac muscle cell [28] = test: Toxicity in human inducible pluripotent stem cell derived cardiomyocytes assessed as change in beating amplitude at 40 nM after 8 mins; format: cell-based; settings: 0.04 µM; outline: as §2
Cardiac muscle cell [29] = test: Toxicity in human inducible pluripotent stem cell derived cardiomyocytes assessed as increase in beating amplitude at >40 nM; format: cell-based; outline: as §3

## C[C@]12CC[C@H](O)C[C@H]1CC[C@@H]1[C@@H]2CC[C@]2(C)[C@@H](c3ccc(=O)oc3)CC[C@]12O [BUFALIN]
SK-OV-3
  EC50: 10 nM
HCT-116
  EC50: 11 nM
HepG2
  EC50: 35 nM
MES-SA
  EC50: 28 nM
MES-SA/Dx5
  EC50: 18 nM
786-0
  EC50: 7.5 nM
MCF7
  EC50: 42 nM
BXPC-3
  EC50: 11 nM
U-87 MG
  EC50: 14 nM
NCI-H1975
  EC50: 13 nM
HUVEC
  EC50: 12 nM
CCRF S-180
  EC50: > 20000 nM
Cardiac muscle cell [1]
  Activity: -3%
Cardiac muscle cell [2]
  Activity: -2%
Cardiac muscle cell [3]
  Activity: -4.4%
Cardiac muscle cell [4]
  Activity: 12%
Cardiac muscle cell [5]
  Activity: 17%
Cardiac muscle cell [6]
  Activity: 32%
Cardiac muscle cell [7]
  Activity: 62%
Cardiac muscle cell [8]
  Activity: 42%
Cardiac muscle cell [9]
  Activity: -0.6%
Cardiac muscle cell [10]
  Activity: -2.7%
Cardiac muscle cell [11]
  Activity: 11%
Cardiac muscle cell [12]
  Activity: 8.9%
Cardiac muscle cell [13]
  Activity: 4.3%
Cardiac muscle cell [14]
  Activity: -2.9%
Cardiac muscle cell [15]
  Activity: -10%
Cardiac muscle cell [16]
  Activity: 3.1%
Cardiac muscle cell [17]
  Activity: 10%
Cardiac muscle cell [18]
  Activity: 34%
Cardiac muscle cell [19]
  Activity: 35%
Cardiac muscle cell [20]
  Activity: -22%
Cardiac muscle cell [21]
  Activity: 7.6%
Cardiac muscle cell [22]
  Activity: -32%
Cardiac muscle cell [23]
  Activity: 21%
Cardiac muscle cell [24]
  Activity: -62%
Cardiac muscle cell [25]
  Activity: -84.3%
Cardiac muscle cell [26]
  Activity: 1.8%
Cardiac muscle cell [27]
  Activity: 2.8%
Cardiac muscle cell [28]
  Activity: 8.5%
Cardiac muscle cell [29]
  Activity: Toxic
